Shown are actives, neighbours in structure and some others; about 2.5% of the full set was active somewhere.
SENP1 inh: SENP1 (human) catalytic domain inhibition; Q9P0U3; recombinant SENP1 catalytic domain, CyPet-SUMO1-YPet FRET cleavage; inhibition, % at 10 µM; hit rate 0.21% among 360,000; AID 624204;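 active means inhibition at least 30% at 10 µM, raw YFP signal under a set limit, fluorescence ratio 0.5 to 1.5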;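 further: 0% = enzyme with DMSO and 100% = no enzyme wells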
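Assay system: hSENP1 catalytic domain, recombinant. Amount: SENP1 enzyme, 20 pM final. Schedule: 50 min reaction, RT, dark. Technique: FRET, CFP and YFP emission. Control set: no-enzyme wells low, DMSO-plus-enzyme wells high control.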
GRK2 inh: human GRK2 inhibition via aptamer displacement | bead flow cytometry, FAM-aptamer displacement from GRK2 | inhibition of aptamer binding, % at 10 µM | hit rate 0.59% among 330,000;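 active means inhibition of aptamer binding above 40%, roughly 3 SD of noise, on plates passing a quality check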;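 further: median bead fluorescence of bound FAM aptamer so fluorescent compounds give negative values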
NadD inh: blocks S. aureus nicotinate mononucleotide adenylyltransferase; inhibition, % at 20 µM; purified NadD enzyme, colorimetric absorbance read-out; AID 602399; hit rate 0.78% among 360,000; in the data active means inhibition above about 26%
ABHD5 PLIN5 PPI: ABHD5-PLIN5 protein interaction inhibition | inhibition, % at 4 µM | AID 602281 | Q00G26+Q8WTS1 | hit rate 0.78% among 360,000 | Split G. princeps luciferase complementation, luminescence, 4 h;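 active means inhibition above the mean inhibition across every tested compound plus 3 SD, cut at about 22% in these data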;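 further: 0% = DMSO only wells and the 100% control is not disclosed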
Target sequence (Q00G26 whole entry, looked up): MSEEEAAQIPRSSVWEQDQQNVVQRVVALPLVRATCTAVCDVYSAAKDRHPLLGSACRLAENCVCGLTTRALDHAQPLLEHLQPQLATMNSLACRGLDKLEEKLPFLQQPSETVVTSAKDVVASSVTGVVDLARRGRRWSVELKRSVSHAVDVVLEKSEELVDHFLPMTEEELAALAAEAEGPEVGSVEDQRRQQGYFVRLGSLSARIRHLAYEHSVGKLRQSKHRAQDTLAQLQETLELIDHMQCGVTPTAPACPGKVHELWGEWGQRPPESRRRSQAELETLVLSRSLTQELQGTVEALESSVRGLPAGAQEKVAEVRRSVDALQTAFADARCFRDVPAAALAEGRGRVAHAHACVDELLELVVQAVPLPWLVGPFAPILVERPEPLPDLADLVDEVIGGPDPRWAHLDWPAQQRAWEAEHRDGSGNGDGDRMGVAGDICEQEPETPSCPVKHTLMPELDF
Target sequence (Q8WTS1 whole entry, looked up): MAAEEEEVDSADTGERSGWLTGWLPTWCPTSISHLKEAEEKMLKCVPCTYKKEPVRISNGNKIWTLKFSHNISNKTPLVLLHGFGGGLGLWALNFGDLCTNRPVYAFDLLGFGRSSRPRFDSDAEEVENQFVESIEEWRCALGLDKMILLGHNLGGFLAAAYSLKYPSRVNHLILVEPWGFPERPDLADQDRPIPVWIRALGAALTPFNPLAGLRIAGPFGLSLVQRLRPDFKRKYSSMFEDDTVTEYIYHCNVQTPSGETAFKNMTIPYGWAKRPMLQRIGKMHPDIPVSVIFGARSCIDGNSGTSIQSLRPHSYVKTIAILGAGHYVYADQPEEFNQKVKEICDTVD
B2AR ag: activates human beta-2 adrenergic receptor causing internalization. P07550. Am2.2-beta2AR cells, FAP receptor internalization, flow cytometry. response, % (test concentration not listed). hit rate 0.43% among 340,000;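 active means response above a set limit, near 3 SD of response in nonfluorescent compounds, cut at about 42% in these data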
NadD conf: confirmation of Staphylococcus aureus NadD inhibitors. shares compounds with NadD inh. AID 624309. hit rate 13% among 2,000. purified S. aureus NadD, colorimetric enzyme assay. inhibition, % at 20 µM; in the data active means inhibition mostly above about 42%, no sharp cut-off; inactive means mostly below about 42%
Active calls of the source: *; . = no result given.

SMILES	SENP1 inh	GRK2 inh	NadD inh	ABHD5 PLIN5 PPI	B2AR ag	NadD conf
COc1ccc2sc(-c3ccc(S(C)(=O)=O)cc3)c(C#CCO)c2c1	-6.4	0.0	-5.7	5.8	17.4	.
COc1ccc(/C=N/NC(=O)c2nc(-c3ccccc3)cc(-c3ccccc3)n2)cc1	0.7	3.0	38.5*	5.0	-6.5	5.5
O=C1CC(=C2c3ccccc3-c3ccccc32)C(=O)N1CCN1CCN(c2ccccc2)CC1	5.1	6.0	38.2*	2.0	-0.5	27.2
COc1ccc(CCNC(=O)CC(C)(C)CC2=NS(=O)(=O)c3ccccc3N2)cc1OC	2.0	0.0	-7.8	-2.1	4.7	.
CC(=O)c1cccc(-c2ccc3c(=O)[nH]c(Nc4ccccc4)cc3c2)c1	-46.7	6.0	35.0*	-20.7	5.9	23.0
O=C(Nc1cnn(Cc2ccc(F)cc2)c1)c1cnn2c(C(F)F)cc(-c3ccccc3)nc12	0.5	1.0	-2.4	-0.8	-5.3	.
O=C(CNc1cccc2ccccc12)N/N=C/c1ccc([N+](=O)[O-])cc1	-13.9	4.0	39.6*	-10.3	-0.2	44.2*
Cc1ccc(NC(=O)CNCc2ccccc2Cl)cc1S(=O)(=O)N(C)C	0.2	5.0	-4.1	-1.8	-17.1	.
COc1ccc(/C=N/NC(=O)c2nc(-c3ccccc3)cc(-c3ccccc3)n2)cc1O	2.6	5.0	38.4*	6.3	-29.8	41.5
COCCNC(=O)C1Cc2cc(S(=O)(=O)N3CCCC3)ccc2N1C(C)=O (stereo not drawn)	1.1	1.0	-1.6	-6.2	8.1	.
COc1ccccc1CCC(=O)Nc1ncc(C)s1	3.1	0.0	-29.7	0.6	-0.7	.
Oc1ccc(C[C@H]2CNC(=S)N2CC2CCCN2C[C@H](Cc2ccccc2)N2C[C@H](Cc3ccc(O)cc3)N(CCc3ccccc3)C2=S)cc1 (stereo partly drawn)	0.6	.	53.3*	12.8	20.2	58.2*
O=C(CSc1nc2c(cnn2-c2ccccc2)c(=O)[nH]1)c1ccc(Cl)cc1	0.4	0.0	37.2*	2.0	-10.1	-2.7
CN(Cc1nc2ccccc2c(=O)[nH]1)C(=O)c1ccc(S(=O)(=O)N2CCCC2)cc1	-0.8	8.0	-1.8	3.3	11.6	.
O=C(CC1C[C@H](C(=O)N2CCCCC2)[C@@]2(CCc3ccccc3)c3[nH]c4ccccc4c3CCN2C1=O)NCc1ccco1 (stereo partly drawn)	0.0	11.0	15.9	-0.5	1.4	.
CCOC(=O)Nc1ccc2c(c1)N(C(=O)N1CCN(C)CC1)c1ccccc1S2	-0.5	2.0	1.1	10.7	5.2	.
C=CCn1c(SCC(=O)N2CCCC2)nc2scc(-c3cccs3)c2c1=O	-0.5	2.0	-3.5	-1.7	-4.3	.
COC(=O)c1ccc(Cn2nnc3c(=O)[nH]c(C4CCCN(S(=O)(=O)c5cccc(Cl)c5)C4)nc32)cc1 (stereo not drawn)	1.3	0.0	32.6*	-2.1	7.7	14.7
O=C(c1cc(-c2ccc(F)cc2)nc2ccccc12)N1CCC1	1.6	0.0	2.9	-6.3	-1.5	.
Cc1cc(O)ccc1N/C=C(\C#N)c1nc2ccccc2o1	-57.4	3.0	3.9	-3.1	4.2	.
Cc1ccc(S(=O)(=O)CCc2nnc(NC(=O)c3cnccn3)s2)cc1	0.8	1.0	-6.0	-0.2	-1.6	.
CCN(CC(=O)NCc1cccs1)C(=O)c1cc(Br)ccc1O	0.1	0.0	-0.7	-2.5	-5.2	.
O=C(NC(C(=O)N/N=C/c1c2ccccc2cc2ccccc12)c1n[nH]c(=O)c2ccccc12)c1ccccc1 (stereo not drawn)	-24.2	0.0	51.3*	6.8	9.4	23.4
Cc1ccc(NC(=O)CC2S/C(=N/N=C/C=C/c3ccccc3)NC2=O)cc1Cl (stereo not drawn)	1.4	2.0	32.3*	0.6	-1.4	7.4
O=C(COc1ccc(N2C(=O)c3ccccc3C2=O)cc1)c1ccccc1	2.6	3.0	-4.5	1.2	5.9	.
SMILES	SENP1 inh	GRK2 inh	NadD inh	ABHD5 PLIN5 PPI	B2AR ag	NadD conf
COc1cccc(N(C(=O)Cn2nnc(-c3cccs3)n2)C(C(=O)NC2CCCCC2)c2ccncc2)c1 (stereo not drawn)	4.2	2.0	32.6*	5.0	-6.8	4.9
O=C(O)C1CC(c2ccccc2)=Nc2ccccc2S1 (stereo not drawn)	-0.2	3.0	-6.4	-5.0	-4.1	.
CC(/C=N/NC(=O)Cn1cnc2c1c(=O)n(C)c(=O)n2C)=C\c1ccco1	-2.3	1.0	-12.0	7.2	-4.0	.
CC(C)C(NC(=O)c1ccc(F)cc1)C(=O)N1CCN(C(=O)c2ccco2)CC1 (stereo not drawn)	0.8	4.0	5.9	-9.2	2.0	.
CC(C)N(CCCNC(=O)C1CCN(C(=O)c2cc3sccc3n2C)CC1)Cc1ccccc1	1.8	2.0	-4.4	5.7	6.2	.
Cn1cnc(S(=O)(=O)NCc2ccc(Br)cc2)c1	1.3	1.0	-3.3	-0.1	6.2	.
Cc1ccc(-c2cc(C(F)F)n3ncc(C(=O)Nc4c(C)nn(Cc5ccccc5Cl)c4C)c3n2)cc1	2.0	2.0	32.7*	-1.5	0.5	-2.4
N=C1S/C(=C\c2ccc(-c3cccc(Cl)c3)o2)C(=O)N1c1nccs1	-29.6	4.0	75.7*	-2.1	-43.7	2.5
O=c1cc(NCCO)c2ccccc2o1	-1.1	3.0	-2.5	-4.1	-1.1	.
Cc1ccccc1CN(C)C(C)C(=O)NCc1ccccc1 (stereo not drawn)	1.6	0.0	-9.5	8.9	-5.6	.
Nc1c(C(=O)Nc2ccc(Br)cc2)sc2nc(-c3ccco3)ccc12	-22.4	1.0	51.3*	0.4	22.2	10.0
CCOc1ccc(C(=O)Nc2cc(NC(=O)c3ccc(OCC)c(Cl)c3)cc(C(=O)O)c2)cc1Cl	-1.1	.	30.2*	1.2	-10.0	13.2
Cc1ccc(NC(=O)c2sc3nc4c(c(-c5ccco5)c3c2N)CCC4)cc1	-18.9	0.0	30.9*	-3.1	-2.8	-2.7
COc1ccc(-c2nnc(Nc3nc4c(OC)cccc4s3)o2)cc1	-8.8	0.0	31.2*	3.7	29.9	47.8
Cc1ccc(Cc2cnc(NC(=O)/C(C#N)=C/c3ccc(-c4ccc([N+](=O)[O-])cc4)o3)s2)cc1	9.0	14.0	47.7*	-0.1	0.7	4.1
CC(=O)N1N=C(c2ccco2)CC1c1cccs1 (stereo not drawn)	-1.1	0.0	3.9	-3.8	6.0	.
CSc1ccc(C(c2c(C(=O)O)[nH]c3ccccc23)c2c(C(=O)O)[nH]c3ccccc23)cc1	-126.5	4.0	37.3*	5.8	0.2	47.5*

Compound activity (PubChem BioAssay)
